# Screening data (PubChem)
# Shown are actives, neighbours in structure and some others; about 2.5% of the full set was active somewhere.
# SENP6 block: inhibitors of human SENP6 protease; actives 1.8% (n = 330,000); inhibition, % at 10 µM; Recombinant SENP6 catalytic domain, aminoluciferin luminescence; AID 2599;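 active = inhibition above about 50% at the single tested dose, limit read from the data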;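 note: plate controls were DMSO wells with enzyme for no effect and DMSO wells lacking enzyme for full effect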
# SENP8 block-1: blocks the human protease SENP8; actives 1.2% (n = 330,000); Q96LD8; purified SENP8, Z-RLRGG-aminoluciferin cleavage, luminescence; AID 2540; inhibition, % at 10 µM; in the data active = inhibition above about 50%
# Target sequence (Q96LD8 whole entry, looked up): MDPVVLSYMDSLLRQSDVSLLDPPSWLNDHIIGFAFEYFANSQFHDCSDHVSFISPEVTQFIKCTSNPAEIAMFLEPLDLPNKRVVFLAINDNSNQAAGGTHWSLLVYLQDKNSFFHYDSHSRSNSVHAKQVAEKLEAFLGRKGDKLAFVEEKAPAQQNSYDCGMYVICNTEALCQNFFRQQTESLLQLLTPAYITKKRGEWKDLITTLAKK
# SENP8 block-2: inhibitors of human SENP8 protease; Q96LD8; recombinant SENP8, Nedd8 substrate fluorescence; actives 0.64% (n = 360,000); inhibition, % at 20 µM; in the data active = inhibition mostly above about 40%, no sharp cut-off; inactive = mostly below about 27%
# SENP7 inh: blocks the human protease SENP7; Q9BQF6; recombinant SENP7, Z-RLRGG-aminoluciferin luminescence, 40 min; inhibition, % at 5 µM; actives 1.5% (n = 330,000);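 active = inhibition above about 50% at the single test dose, limit read from the data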;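 note: plate controls were DMSO with enzyme for no effect and no enzyme buffer wells for full effect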
# SENP1 inh: blocks the human SENP1 SUMO protease catalytic domain | actives 0.21% (n = 360,000) | recombinant SENP1 catalytic domain, CyPet-SUMO1-YPet FRET cleavage | inhibition, % at 10 µM | Q9P0U3;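 active = inhibition at least 30% at 10 µM, raw YFP signal under a set limit, fluorescence ratio 0.5 to 1.5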;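 note: 0% = enzyme with DMSO and 100% = no enzyme wells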
# Target sequence (Q9P0U3 419-644 limits assumed): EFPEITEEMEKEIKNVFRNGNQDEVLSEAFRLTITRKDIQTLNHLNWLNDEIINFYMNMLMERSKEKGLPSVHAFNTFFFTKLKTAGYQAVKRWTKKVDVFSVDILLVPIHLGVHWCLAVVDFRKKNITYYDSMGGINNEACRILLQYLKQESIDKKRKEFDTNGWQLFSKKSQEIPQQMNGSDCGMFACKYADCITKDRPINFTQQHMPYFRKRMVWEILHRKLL
#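 Material – human SENP1 catalytic domain · Input – SENP1 enzyme, 20 pM final · Compound dosing – single concentration of 10 µM compound, 0.5% DMSO final · Timing – enzyme reaction for 50 min at room temperature, dark · Measured by – FRET fluorescence in CFP and YFP emission channels · Control set – no-enzyme wells low, DMSO-plus-enzyme wells high control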
# * marks the source's active call; other numbers are inactive results; / = no result given.
SMILES,SENP6 block,SENP8 block-1,SENP8 block-2,SENP7 inh,SENP1 inh
CCOc1ccc(N(C(C)C(=O)N2CCOCC2)S(C)(=O)=O)cc1 (stereo unspecified),-8,-14,13,10,2
Cc1ccc(-c2cc(-c3ccccc3)no2)c(O)c1,/,/,-61,/,1
Cc1nc(-c2ccc(Br)cc2)ccc1C(=O)O,75*,30,14,20,0
COC(=O)C1=NN(C(=O)c2cccc(Br)c2)C(O)(c2ccc(Cl)cc2)C1 (stereo unspecified),-5,1,28,1,65*
O=c1c2ccccc2sc2ccc(Cl)cc12,39,19,-139,58*,-191
Cc1cc(/C=N/Nc2ccc([N+](=O)[O-])cn2)c(C)n1-c1ccc(C(=O)O)cc1,2,-4,50*,2,-2
Cc1ccc2oc(/N=C(\N)NC(=O)C(C)(C)C)nc2c1,37,36,-2,65*,-2
COc1ccc(OCc2cc(C(=O)O)c(C)o2)cc1,92*,89*,/,92*,/
COc1ccc(N=NC2=C(O)CC(C)(C)CC2=O)c(OC)c1,2,1,22,-2,69*
COc1ccc(C)cc1Nc1n[n+](-c2ccccc2)c(-c2ccc(N(C)C)cc2)s1,-24,-17,-152,17,41*
Cc1ccc(CC(=O)NNC(=O)c2cccs2)cc1C,9,-4,10,2,-1
CC[C@H]1OC(=O)[C@H](C)[C@@H](O[C@H]2C[C@@](C)(OC)[C@@H](O)[C@H](C)O2)[C@H](C)[C@@H](O[C@@H]2O[C@H](C)C[C@H](N(C)C)[C@H]2O)[C@](C)(O)C[C@@H](C)CN(C)[C@H](C)[C@@H](O)[C@]1(C)O,7,1,7,10,2
O=C(O)COn1c(-c2ccccc2)nc2ccc(Cl)cc21,-18,-2,-4,-4,2
CCOC(=O)c1ccc(N=Cc2cnc(N)nc2N)cc1,/,/,5,/,-5
CCCCC[C@@H]1[C@H]2[C@H]3C(=O)N(c4ccccc4)C(=O)[C@H]3CC(=O)[C@H]2[C@H](c2ccccc2)N1S(=O)(=O)c1ccc(C)cc1,/,/,9,/,-18
Clc1ccccc1C=NNc1ccccn1,/,/,9,/,1
CCOc1ccc(/C=C/C(=O)Oc2ccc(OC)cc2)cc1,9,-14,12,9,1
CNc1cc([N+](=O)[O-])ccc1N/C=C/C(=O)c1ccc2c(c1)OCO2,3,-9,29,-5,27
Cc1ccc(S(=O)(=O)N2CCN(c3nccnc3C#N)CC2)cc1,-23,-1,-168,-7,-1
CN1C(=O)/C(=C/c2ccc(O)c([N+](=O)[O-])c2)N(C)C1=S,91*,87*,26,83*,1
Cc1ccc2nc(SCC(=O)NCCc3ccccc3)nc(=O)n2c1,-11,-3,-233,9,0
Cn1c(=O)cc(SCC(=O)NCCC2=CCCCC2)c2ccc(Cl)cc21,-1,0,14,6,-2
CCOC(=O)CNC(=S)N(CCCN1CCN(C)CC1)Cc1cccs1,-21,-8,11,-13,3
CCN(CC)CC(=O)Nc1cccc2c1C(=O)c1ccccc1C2=O,1,-4,40*,0,8
O=[N+]([O-])c1cc(-c2ncccn2)cs1,2,-16,14,-12,11
SMILES,SENP6 block,SENP8 block-1,SENP8 block-2,SENP7 inh,SENP1 inh
COc1cccc(/C=C2\CCc3ccccc3C2=O)c1,99*,95*,32,94*,3
CS/C(N)=N/N=C/c1ccc2c(c1)OCO2,25,20,7,50*,0
Cc1ccc(/C=C2\CCC(C3CCCC3)C2=O)cc1 (stereo unspecified),89*,40,7,75*,4
CN1C(=S)N(c2cccnc2)C(=O)/C1=C\c1ccc(N(C)C)cc1,/,/,38,/,61*
O=C1C(=Cc2cccn2-c2ccccc2)C(=O)c2ccccc21,/,/,23,/,-30
CCCCn1c(NC(=O)c2ccc(F)cc2)c(C#N)c2nc3ccccc3nc21,92*,95*,/,19,/
CN(/N=C/c1ccc2c(c1)OCO2)c1ccccc1,63*,64*,19,57*,3
N#CC(C#N)=NNc1ccc(S(=O)(=O)N2CCCCC2)cc1,17,3,47*,-1,2
O=C(/C=C/c1c(Cl)cccc1Cl)Nc1ccncc1,60*,43,8,53*,0
O=C(CNc1ccccc1)Nc1cccc2ccccc12,0,7,-32,9,0
Cc1ccc(F)c(NC(=O)/C(C#N)=C(\O)c2ccc(C(C)(C)C)cc2)c1,22,53*,13,5,1
C[C@@H]1CN([C@H](C)CO)C(=O)CCCn2nncc2CO[C@H]1CN(C)S(=O)(=O)c1ccccc1F,/,/,-2,/,2
CCOc1ccccc1N1CCN(C(=O)c2cc(-c3cccnc3)nc3c(Cl)cccc23)CC1,-12,-4,-1,-4,-2
CC(C)(C)c1ccc(C(=O)NNc2cc(N3CCOCC3)nc(N3CCOCC3)n2)cc1,45,3,10,31,-5
Cc1ccccc1N1C(=O)CC(N(O)c2ccccc2)C1=O (stereo unspecified),-3,0,13,0,2
O=C(Nc1ncc([N+](=O)[O-])s1)c1ccc2c(c1)OCO2,96*,97*,19,102*,-63
CN(O)/C=N/C(=S)Nc1ccc(Cl)cc1Cl,-31,-8,15,-5,1
O=C(Nc1ccc([N+](=O)[O-])cc1)C(=O)Nc1cccc(C(=O)O)c1,99*,97*,5,99*,1
CN(C)c1nc(N(C)C)n(Cc2c(Cl)cccc2Cl)n1,1,2,-12,-2,2
Cc1cc(S(=O)(=O)N2CCN=C2c2ccccc2)c(Cl)cc1Cl,3,-3,5,1,1
Cc1cccc(NC(=O)/C(C#N)=C/c2ccccc2O)n1,25,25,-84,-5,-83
CCC(C(=O)OCCOCCN(CC)CC)c1ccccc1 (stereo unspecified),-29,-1,12,7,2
c1cncc(Nc2nc(-c3cccnc3)cs2)c1,7,-5,18,8,1
CCC(N=c1cc(-c2ccc(OC)cc2)oc2ccc(C)cc12)C(=O)O (stereo unspecified),52*,17,-414,14,-26
O=C1NCCCC2c3cc(O)c4ccccc4c3OC12N1CCCCC1 (stereo unspecified),71*,63*,/,36,/
O=c1c2ccccc2c(C=Nc2cccc(S(=O)(=O)NC3=NCCCCC3)c2)c(O)n1Cc1ccccc1,53*,8,4,24,-55
O=C(NCc1ccco1)c1ccccc1SCC(=O)N1CCCC1,4,10,-62,4,-4
